Measured values as given in ChEMBL document CHEMBL4190404, “Synthesis and characterization of amino acid substituted sunitinib analogues for the treatment of AML” (Bioorg Med Chem Lett, 2018).
In brackets after ≈: the same amount, converted by molar mass.

Experiments:
[1] = test system: Receptor-type tyrosine-protein kinase FLT3 (Homo sapiens), P36888 [UNDEFINED MUTATION]; test: Inhibition of FLT3 ITD mutant (unknown origin) using TAMRA-Src- tide as substrate at 12.5 uM after 1 hr by fluorescence polarization assay relative to control
Method in brief: (§1)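 FLT3-ITD kinase inhibition by fluorescence polarization IMAP assay; each compound tested at 12.5 and 1.25 μM; percent inhibition, average of two parallel measurements.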

[2] = Lipophilicity, chromatographic hydrophobicity index of the compound at pH 1.2 by HPLC method; assay type: physicochemical; conditions: buffer
Method in brief: (§2)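 RP-HPLC with buffer/acetonitrile gradient elution; CHI profile at starting pH 10.5, 7.4, 5.5 and 1.2; values given as average of the compound group.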

[3] = Aqueous solubility in pH 7.4 phosphate buffer at 120 uM after 24 hrs by HPLC method; assay type: physicochemical
[4] = test system: Receptor-type tyrosine-protein kinase FLT3 (Homo sapiens), P36888 [UNDEFINED MUTATION]; test: Inhibition of FLT3 ITD mutant (unknown origin) using TAMRA-Src- tide as substrate at 1.25 uM after 1 hr by fluorescence polarization assay relative to control; method in brief: as §1
[5] = Lipophilicity, chromatographic hydrophobicity index of the compound at pH 5.5 by HPLC method; assay type: physicochemical; conditions: buffer; method in brief: as §2
[6] = buffer, pH 10.5
[7] = Lipophilicity, chromatographic hydrophobicity index of the compound at pH 7.4 by HPLC method; assay type: physicochemical; conditions: buffer; method in brief: as §2
MV4-11 = test: Antiproliferative activity against human MV4-11 cells after 72 hrs by Celltiter-Glo luminescent cell viability assay; assay type: functional, cell-based; conditions: MV4-11, 72 h
Method in brief: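 MV4-11 leukaemia cells, 72 h proliferation assay, luminescence read-out; IC50 determined from concentration–response.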

[8] = Aqueous solubility in pH 5.5 phosphate buffer at 120 uM after 24 hrs by HPLC method; assay type: physicochemical; conditions: for solubility at 24 h, 120 µM: phosphate buffer, pH 5.5
[9] = Dissociation constant, pKa of the compound at 25 to 50 uM by UV spectroscopy; assay type: physicochemical
Method in brief: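 Carboxyl pKa by automated UV/pH titration with MeOH as co-solvent.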

[10] = n-Octanol-buffer distribution coefficient, log D of the compound at pH 5.5 after 1 hr by shake flask method; assay type: physicochemical
[11] = n-Octanol-buffer distribution coefficient, log D of the compound at pH 7.4 after 1 hr by shake flask method; assay type: physicochemical
[12] = Apparent partition coefficient, log P of the compound in n-octanol/aqueous mixture at pH 7.4 after 1 hr by shake flask method; assay type: physicochemical

Receptor-type tyrosine-protein kinase FLT3 (Homo sapiens), P36888 [UNDEFINED MUTATION], sequence (P36888 whole entry, looked up, change not shown): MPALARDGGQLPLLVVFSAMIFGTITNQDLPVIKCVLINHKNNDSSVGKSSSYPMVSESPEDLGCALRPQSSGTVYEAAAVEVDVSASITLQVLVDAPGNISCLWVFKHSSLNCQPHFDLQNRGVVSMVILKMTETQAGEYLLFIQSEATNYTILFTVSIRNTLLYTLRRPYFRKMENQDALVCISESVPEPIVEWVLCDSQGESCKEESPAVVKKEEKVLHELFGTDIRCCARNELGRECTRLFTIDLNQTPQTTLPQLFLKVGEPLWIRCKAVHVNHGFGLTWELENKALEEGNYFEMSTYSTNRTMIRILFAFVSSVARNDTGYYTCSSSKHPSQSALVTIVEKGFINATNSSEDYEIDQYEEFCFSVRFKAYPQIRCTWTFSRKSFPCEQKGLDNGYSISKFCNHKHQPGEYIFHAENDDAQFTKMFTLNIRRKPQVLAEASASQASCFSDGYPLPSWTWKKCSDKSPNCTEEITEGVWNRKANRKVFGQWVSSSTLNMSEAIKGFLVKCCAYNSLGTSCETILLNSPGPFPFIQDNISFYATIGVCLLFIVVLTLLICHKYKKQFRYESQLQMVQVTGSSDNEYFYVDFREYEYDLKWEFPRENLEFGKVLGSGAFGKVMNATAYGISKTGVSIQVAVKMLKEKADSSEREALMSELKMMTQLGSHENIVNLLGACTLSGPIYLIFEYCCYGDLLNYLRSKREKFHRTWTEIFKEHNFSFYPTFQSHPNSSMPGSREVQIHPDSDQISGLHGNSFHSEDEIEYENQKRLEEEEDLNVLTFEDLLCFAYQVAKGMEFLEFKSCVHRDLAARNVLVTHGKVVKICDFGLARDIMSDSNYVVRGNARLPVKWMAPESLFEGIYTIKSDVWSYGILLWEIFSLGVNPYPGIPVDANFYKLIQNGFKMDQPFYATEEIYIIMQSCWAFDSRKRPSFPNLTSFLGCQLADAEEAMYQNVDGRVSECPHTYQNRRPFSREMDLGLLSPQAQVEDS

inhibition [1] [%]	CHI [2]	solubility at 24 h, 120 µM [3] [µM]	inhibition [4] [%]	CHI [5]	CHI [6]	CHI [7]	IC50 (MV4-11) [µM]	solubility at 24 h, 120 µM [8] [µM]	pKa at up to 50 µM [9]	logD at 1 h [10]	logD at 1 h [11]	logD at 1 h [12]	solubility ([8]; buffer, pH 5.5, 24 h, 120 µM) [µM]	SMILES
> 100	80	70 (≈ 44.4 µg/mL)	58.6	60	57	59	24.3	30 (≈ 19 µg/mL)						COC(=O)[C@H](Cc1ccccc1)NC(=O)c1ccc2c(c1)/C(=C/c1[nH]c(C)c(C(=O)N[C@@H](Cc3ccccc3)C(=O)O)c1C)C(=O)N2
12.1			80.6						5.47					COC(=O)CC[C@@H](NC(=O)c1ccc2c(c1)/C(=C/c1[nH]c(C)c(C(=O)O)c1C)C(=O)N2)C(=O)OC
79.3	89	< 5	45.7	89	89	88	0.5	< 1						COC(=O)c1ccc2c(c1)/C(=C/c1[nH]c(C)c(C(=O)N[C@@H](Cc3ccccc3)C(=O)OC)c1C)C(=O)N2
> 100	76	≥ 120	90.9	54	51	53	2.2	< 5	3	2.23	0.33	4.73		COC(=O)c1ccc2c(c1)/C(=C/c1[nH]c(C)c(C(=O)N[C@@H](Cc3ccccc3)C(=O)O)c1C)C(=O)N2
75.4			62.5							3.36	3.36	3.36		COC(=O)CC[C@@H](NC(=O)c1ccc2c(c1)/C(=C/c1[nH]c(C)c(C(=O)N[C@H](CCC(=O)OC)C(=O)OC)c1C)C(=O)N2)C(=O)OC
71.6	73	20 (≈ 9.75 µg/mL)	69	68	47	56	3.7	< 1						COC(=O)[C@H](Cc1ccccc1)NC(=O)c1ccc2c(c1)/C(=C/c1[nH]c(C)c(C(=O)O)c1C)C(=O)N2
> 100	75	≥ 120	76.7	59	42	47	3.9		4.1	3.18	1.3	4.6	5 (≈ 1.55 µg/mL)	Cc1[nH]c(/C=C2\C(=O)Nc3ccccc32)c(C)c1CCC(=O)O [ORANTINIB]
92.2	73	< 5	87	73	73	73	0.08	< 5						COC(=O)CC[C@H](NC(=O)c1c(C)[nH]c(/C=C2\C(=O)Nc3ccc(C(=O)OC)cc32)c1C)C(=O)OC
> 100			74.2						3	0.62	-3.18	5.62		Cc1[nH]c(/C=C2\C(=O)Nc3ccc(C(=O)N[C@H](Cc4ccccc4)C(=O)O)cc32)c(C)c1C(=O)N[C@@H](Cc1ccccc1)C(=O)O
> 100	67	100 (≈ 63.1 µg/mL)	58.7	50	46	49		30 (≈ 18.9 µg/mL)	3.04	1.16	-0.74	3.62		COC(=O)CC[C@H](NC(=O)c1ccc2c(c1)/C(=C/c1[nH]c(C)c(C(=O)N[C@@H](Cc3ccccc3)C(=O)O)c1C)C(=O)N2)C(=O)OC
74.2	99	< 1	25	98	100	98	10.6	< 1						CCOC(=O)c1c(C)[nH]c(/C=C2\C(=O)Nc3ccc(C(=O)N[C@@H](Cc4ccccc4)C(=O)OC)cc32)c1C
98.7	73	100 (≈ 48.8 µg/mL)	85.8	59	49	52		< 5	4.61	3.38	1.53	4.32		COC(=O)[C@H](Cc1ccccc1)NC(=O)c1c(C)[nH]c(/C=C2\C(=O)Nc3ccc(C(=O)O)cc32)c1C
91	78	< 1	57.3	79	77	78	11.9	< 1						COC(=O)CC[C@H](NC(=O)c1c(C)[nH]c(/C=C2\C(=O)Nc3ccc(C(=O)N[C@@H](Cc4ccccc4)C(=O)OC)cc32)c1C)C(=O)OC
> 100	81	50 (≈ 31.7 µg/mL)	94.8	60	58	60		20 (≈ 12.7 µg/mL)						COC(=O)[C@H](Cc1ccccc1)NC(=O)c1c(C)[nH]c(/C=C2\C(=O)Nc3ccc(C(=O)N[C@@H](Cc4ccccc4)C(=O)O)cc32)c1C
> 100	70	≥ 120	98.7	40	36	39		110 (≈ 68.3 µg/mL)						Cc1[nH]c(/C=C2\C(=O)Nc3ccc(C(=O)N[C@@H](Cc4ccccc4)C(=O)O)cc32)c(C)c1C(=O)N[C@@H](Cc1ccccc1)C(=O)O
79.4	79	< 1	19.9	79	79	79	17.7	< 1						COC(=O)CC[C@H](NC(=O)c1ccc2c(c1)/C(=C/c1[nH]c(C)c(C(=O)N[C@@H](Cc3ccccc3)C(=O)OC)c1C)C(=O)N2)C(=O)OC
> 100			74.2						3.01	1.58	-0.32	4.07		COC(=O)CC[C@H](NC(=O)c1c(C)[nH]c(/C=C2\C(=O)Nc3ccc(C(=O)N[C@H](Cc4ccccc4)C(=O)O)cc32)c1C)C(=O)OC
> 100	58	≥ 120	97.4	45	35	38		30 (≈ 14.5 µg/mL)						COC(=O)CC[C@H](NC(=O)c1c(C)[nH]c(/C=C2\C(=O)Nc3ccc(C(=O)O)cc32)c1C)C(=O)OC
28.8	59	100 (≈ 48.3 µg/mL)	58.7	54	34	42		< 5						COC(=O)CC[C@H](NC(=O)c1ccc2c(c1)/C(=C/c1[nH]c(C)c(C(=O)O)c1C)C(=O)N2)C(=O)OC
> 100			74.2				13		3	3.18	1.28	5.68		COC(=O)[C@@H](Cc1ccccc1)NC(=O)c1ccc2c(c1)/C(=C/c1[nH]c(C)c(C(=O)N[C@@H](Cc3ccccc3)C(=O)O)c1C)C(=O)N2
92.3	92	< 1	28.9	91	91	90	10.9	< 1						COC(=O)[C@H](Cc1ccccc1)NC(=O)c1ccc2c(c1)/C(=C/c1[nH]c(C)c(C(=O)N[C@@H](Cc3ccccc3)C(=O)OC)c1C)C(=O)N2
